Results published in ChEMBL document CHEMBL1955770, “Inhibition of S/G2 phase CDK4 reduces mitotic fidelity” (J Biol Chem, 2006).
The source made the active and inactive calls. The rule behind the calls is not given here.

Experiments:
[1] = Cell cycle arrest in human SK-MEL-13 cells assessed as accumulation at S phase at 2 uM treated 1 hr and measured 8 hr post double hydroxyurea-synchrony release using propidium iodide staining by FACS analysis (reference value: 74 %); format: functional, cell-based
How it was run: (§1)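 SK-Mel-13 cells synchronized with 2 mM hydroxyurea, then treated with 2 μM CDK4 inhibitor or left untreated 1 h after release. Harvested at indicated times post-release, ethanol-fixed, propidium iodide/RNase stained, and DNA content read by FACS. Proportions of G1, S and G2/M cells derived with ModFit.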

[2] = system: HeLa; assay: Cell cycle arrest in human HeLa cells assessed as accumulation at G1 phase at 2 uM treated 4 hr and measured 10 hr post double thymidine-synchrony release using propidium iodide staining by FACS analysis (reference value: 68 %); format: functional
[3] = Cell cycle arrest in human SK-MEL-13 cells assessed as accumulation at G1 phase at 2 uM treated 1 hr and measured 8 hr post double hydroxyurea-synchrony release using propidium iodide staining by FACS analysis (reference value: 10 %); format: functional, cell-based; how it was run: as §1
[4] = biological target: Cyclin-dependent kinase 1/cyclin B1 (Homo sapiens, UniProt P06493); assay: Inhibition of human CDK1-GST-tagged cyclin B using his-tagged Rb as substrate after 30 mins by scintillation counting method; format: protein-complex assay
Sequence of Cyclin-dependent kinase 1/cyclin B1 (P06493 whole entry): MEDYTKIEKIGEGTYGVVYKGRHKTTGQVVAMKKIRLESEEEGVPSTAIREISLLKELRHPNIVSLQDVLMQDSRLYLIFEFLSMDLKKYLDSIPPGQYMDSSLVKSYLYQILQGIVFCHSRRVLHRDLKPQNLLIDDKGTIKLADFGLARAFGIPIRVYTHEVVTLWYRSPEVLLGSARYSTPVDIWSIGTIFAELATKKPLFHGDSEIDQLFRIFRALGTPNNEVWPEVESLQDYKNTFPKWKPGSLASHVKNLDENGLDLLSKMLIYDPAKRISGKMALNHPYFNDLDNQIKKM
Sequence of Cyclin-dependent kinase 1/cyclin B1 (P14635 whole entry, further chain): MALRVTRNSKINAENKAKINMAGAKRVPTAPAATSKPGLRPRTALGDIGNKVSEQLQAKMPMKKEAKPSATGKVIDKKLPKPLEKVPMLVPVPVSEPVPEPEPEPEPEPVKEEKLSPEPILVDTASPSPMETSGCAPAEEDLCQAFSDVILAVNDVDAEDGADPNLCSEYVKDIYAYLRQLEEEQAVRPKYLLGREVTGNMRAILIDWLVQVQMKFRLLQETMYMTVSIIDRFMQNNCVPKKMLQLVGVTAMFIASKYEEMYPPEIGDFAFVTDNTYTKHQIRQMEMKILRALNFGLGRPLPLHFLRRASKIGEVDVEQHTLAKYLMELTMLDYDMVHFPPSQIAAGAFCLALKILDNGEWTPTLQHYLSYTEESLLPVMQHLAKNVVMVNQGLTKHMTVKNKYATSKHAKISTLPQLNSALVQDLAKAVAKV

[5] = Cell cycle arrest in Rb-competent human SK-MEL-13 cells assessed as accumulation at G1 phase at 2 uM after 24 hrs by FACS analysis; format: functional
How it was run: (§2)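 Ethanol-fixed cells stained with propidium iodide/RNase A, DNA content read by FACS, phase and sub-diploid fractions calculated with ModFit.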

[6] = system: NCI-H460; assay: Toxicity in human H460a cells at IC50 after 3 days by MTT assay; format: cell-based; conditions: nci-h460, 72 h
[7] = system: HeLa; assay: Cell cycle arrest in human HeLa cells assessed as accumulation at G1 phase at 2 uM treated 2 hr and measured 10 hr post double thymidine-synchrony release using propidium iodide staining by FACS analysis (reference value: 68 %); format: functional
[8] = system: SW480; assay: Antiproliferative activity against human SW480 cells assessed as inhibition of S phase after 48 hrs by MTT assay; format: functional, cell-based; conditions: SW480, 48 h
How it was run: (§3)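 Cells grown in DMEM with 3 mM HEPES and 10% Serum Supreme at 37 °C, 5% CO2. Proliferation read by MTT assay 48 h after drug addition; IC50 given as mean of two separate determinations, each in duplicate.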

[9] = system: HeLa; assay: Cell cycle arrest in human HeLa cells assessed as accumulation at G2/M phase at 2 uM treated 2 hr and measured 8 hr post double thymidine-synchrony release using propidium iodide staining by FACS analysis (reference value: 86 %); format: functional
How it was run: (§4)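 Cells harvested at set times post-release, fixed in 70% ethanol, stained with 5 μg/ml propidium iodide plus 0.5 mg/ml RNase A, and analysed by flow cytometry. Cell-cycle phase fractions calculated by ModFit.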

[10] = system: HeLa; assay: Cell cycle arrest in human HeLa cells assessed as accumulation at G2/M phase at 2 uM treated 2 hr and measured 12 hr post double thymidine-synchrony release using propidium iodide staining by FACS analysis (reference value: 17 %); format: functional; how it was run: as §4
[11] = system: A2058; assay: Cell cycle arrest in human A2058 cells assessed as accumulation at G2/M phase at 2 uM treated 1 hr and measured 12 hr post double hydroxyurea-synchrony release using propidium iodide staining by FACS analysis (reference value: 39 %); format: functional
[12] = Cell cycle arrest in human SK-MEL-13 cells assessed as accumulation at S phase at 2 uM treated 1 hr and measured 10 hr post double hydroxyurea-synchrony release using propidium iodide staining by FACS analysis (reference value: 16 %); format: functional, cell-based; how it was run: as §1
[13] = system: HeLa; assay: Cell cycle arrest in human HeLa cells assessed as accumulation at G1 phase at 2 uM treated 6 hr and measured 12 hr post double thymidine-synchrony release using propidium iodide staining by FACS analysis (reference value: 81 %); format: functional
[14] = system: HeLa; assay: Cell cycle arrest in human HeLa cells assessed as accumulation at G1 phase at 2 uM treated 6 hr and measured 10 hr post double thymidine-synchrony release using propidium iodide staining by FACS analysis (reference value: 68 %); format: functional
[15] = biological target: Cyclin-dependent kinase 4 (Homo sapiens) (UniProt P11802); assay: Inhibition of CDK4-mediated Rb phosphorylation at ser 795 in human HCT116 cells at IC90 after 24 hrs by immunoblot analysis; format: cell-based; conditions: HCT-116
Sequence of Cyclin-dependent kinase 4 (Homo sapiens) (P11802 whole entry): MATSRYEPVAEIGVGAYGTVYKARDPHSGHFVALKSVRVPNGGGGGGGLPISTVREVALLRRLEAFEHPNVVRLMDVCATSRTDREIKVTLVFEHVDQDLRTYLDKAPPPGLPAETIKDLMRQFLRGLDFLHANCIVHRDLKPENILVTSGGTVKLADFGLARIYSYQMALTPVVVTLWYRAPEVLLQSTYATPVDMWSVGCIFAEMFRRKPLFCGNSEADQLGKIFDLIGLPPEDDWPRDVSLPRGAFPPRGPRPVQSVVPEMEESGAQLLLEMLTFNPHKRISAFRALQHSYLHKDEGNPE
How it was run: (§5)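 Asynchronous HCT-116 cells (DMEM, 3 mM HEPES, 10% serum, 37 °C, 5% CO₂) were given increasing inhibitor doses for 4 or 24 h. Lysis in NETN with phosphatase and protease inhibitors, then SDS-PAGE, nitrocellulose transfer and immunoblot for phospho-Rb (Ser-795) with HRP secondary and chemiluminescence.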

[16] = Cell cycle arrest in Rb-competent human SK-MEL-13 cells assessed as accumulation at sub-diploid phase at 2 uM after 24 hrs by FACS analysis; format: functional; how it was run: as §2
[17] = Cell cycle arrest in human SK-MEL-13 cells assessed as time taken to reach peak mitosis at 2 uM treated 1 hr and post double hydroxyurea-synchrony release using propidium iodide staining by FACS analysis; format: functional, cell-based; how it was run: as §1
[18] = system: HeLa; assay: Cell cycle arrest in human HeLa cells assessed as accumulation at G2/M phase at 2 uM treated 6 hr and measured 12 hr post double thymidine-synchrony release using propidium iodide staining by FACS analysis (reference value: 17 %); format: functional; how it was run: as §4
[19] = Cell cycle arrest in human SK-MEL-13 cells assessed as accumulation at G1 phase at 2 uM treated 1 hr and measured 12 hr post double hydroxyurea-synchrony release using propidium iodide staining by FACS analysis (reference value: 40 %); format: functional, cell-based; how it was run: as §1
[20] = system: HCT-116; assay: Cell cycle arrest in Rb-competent human HCT116 cells assessed as […] at IC90 after 24 hrs using BrdUrd staining by FACS analysis (Rvb =38 %); format: functional
[21] = biological target: Mitogen-activated protein kinase 3 (Homo sapiens, UniProt P27361); assay: Inhibition of ERK1 using fluorescent substrate by IMAP assay
Sequence of Mitogen-activated protein kinase 3 (P27361 whole entry): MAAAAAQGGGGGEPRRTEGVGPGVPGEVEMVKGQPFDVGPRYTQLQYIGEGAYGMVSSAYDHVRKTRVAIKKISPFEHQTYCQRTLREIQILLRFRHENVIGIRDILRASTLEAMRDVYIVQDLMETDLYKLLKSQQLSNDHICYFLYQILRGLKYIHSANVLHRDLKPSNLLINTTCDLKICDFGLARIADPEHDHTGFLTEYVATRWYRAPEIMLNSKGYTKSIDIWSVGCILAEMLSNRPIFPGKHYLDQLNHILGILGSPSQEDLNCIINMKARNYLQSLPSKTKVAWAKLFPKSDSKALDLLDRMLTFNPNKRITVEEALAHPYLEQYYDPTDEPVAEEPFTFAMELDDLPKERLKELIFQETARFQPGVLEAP
How it was run: (§6)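 Run in-house using IMAP: phosphorylated fluorescent peptide substrate binds preferentially to immobilized metal beads, which quantifies kinase activity. ATP at 3× the Km of each enzyme.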

[22] = biological target: Cyclin-dependent kinase 4 (Homo sapiens) (UniProt P11802); assay: Inhibition of CDK4-mediated Rb phosphorylation at ser 795 in human HCT116 cells at IC50 after 4 hrs by immunoblot analysis; format: cell-based; conditions: HCT-116; how it was run: as §5
[23] = system: HeLa; assay: Cell cycle arrest in human HeLa cells assessed as accumulation at G2/M phase at 2 uM treated 6 hr and measured 10 hr post double thymidine-synchrony release using propidium iodide staining by FACS analysis (reference value: 31 %); format: functional; how it was run: as §4
[24] = system: HeLa; assay: Cell cycle arrest in human HeLa cells assessed as accumulation at G2/M phase at 2 uM treated 4 hr and measured 12 hr post double thymidine-synchrony release using propidium iodide staining by FACS analysis (reference value: 17 %); format: functional; how it was run: as §4
[25] = biological target: Cyclin-dependent kinase 2/cyclin E1 (Homo sapiens, UniProt P24941); assay: Inhibition of human CDK2-GST-tagged cyclin E using his-tagged Rb as substrate after 30 mins by scintillation counting method; format: protein-complex assay
[26] = system: RKO; assay: Antiproliferative activity against human RKO cells assessed as inhibition of S phase after 48 hrs by MTT assay; format: functional, cell-based; how it was run: as §3
[27] = Inhibition of p38 MAPK using fluorescent substrate by IMAP assay; how it was run: as §6

SMILES	Activity [1] [%]	Activity [2] [%]	Activity [3] [%]	IC50 [4] [nM]	Activity [5] [%]	Activity [6]	Activity [7] [%]	IC50 [8] [nM]	Activity [9] [%]	Activity [10] [%]	Activity [11] [%]	Activity [12] [%]	Activity [13] [%]	Activity [14] [%]	inhibition [15]	Activity [16] [%]	TIME [17] [h]	Activity [18] [%]	Activity [19] [%]	Activity [20] [%]	also measured
COc1cccc(C(=O)c2sc(Nc3ccc(N4CCN(C(C)C)CC4)cc3)nc2N)c1	18	12	12	1970	65	Toxic	4	1060	84	88	60	14	73	56	Active	9	10	25	13	11	IC50 [21]: > 100 µM; inhibition [22]: Active; Activity [23]: 43%; Activity [24]: 62%; IC50 [25]: 4.14 µM; IC50 [26]: 540 nM; IC50 [27]: > 100 µM
CN1CCN(c2ccc(Nc3nc(N)c(C(=O)c4ccc5c(c4)OCCO5)s3)cc2)CC1	18	12	12	3040	65	Toxic	4	3670	84	88	60	14	73	56	Active	9	10	25	13	11	IC50 [21]: > 100 µM; inhibition [22]: Active; Activity [23]: 43%; Activity [24]: 62%; IC50 [25]: 2.36 µM; IC50 [26]: 1600 nM; IC50 [27]: 29 µM
